{"source": "ChEMBL document CHEMBL3351507", "about": "“11H-Pyrido[3',2':4,5]pyrrolo[3,2-c]cinnoline and pyrido[3',2':4,5]pyrrolo[1,2-c][1,2,3]benzotriazine: two new ring systems with antitumor activity” (2014)", "key": {"Jurkat [1]": {"tested_on": "Jurkat", "test": "Induction of apoptosis in human Jurkat cells assessed as caspase-3 activation at 500 nM after 6 to 24 hrs by plate reader analysis", "assay_type": "functional, cell-based", "in_short": "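Jurkat cells were treated with 500 nM compound for 6 h and 24 h, then lysed. Lysates were incubated with pNA-conjugated substrates: Ac-DEVD (caspase-3), Ac-IETD (caspase-8) and LEHD (caspase-9). pNA release was read at 405 nm and normalized to Bradford protein. Results are expressed as fold increase over untreated control.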"}, "HL-60(TB)": {"tested_on": "HL-60(TB)", "test": "Cytotoxicity against human HL-60(TB) cells assessed as growth inhibition after 72 hrs by […] assay", "assay_type": "functional", "conditions": "HL-60, 72 h", "in_short": "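HL-60(TB) was tested within the NCI 60 human cancer cell line panel. Compounds that met the NCI single-dose activity criteria were retested on the full panel at 5 concentrations in 10-fold dilutions (10-4–10-8 M). GI50 is the molar concentration giving 50% inhibition of net cell growth; TGI was also reported.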"}, "CCRF-CEM": {"tested_on": "CCRF-CEM", "test": "Resistance index, ratio of GI50 for human vinblastin-resistant CEM cells to GI50 for human CEM cells", "assay_type": "functional", "in_short": "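CEMVbl-100 (vinblastine-selected CEM) was grown in RPMI-1640 with 0.1 µg/mL vinblastine. LoVoDoxo was grown in HAM's F12 with 0.1 µg/mL doxorubicin; parental CEM and LoVo were grown without drug. Media had 10% FBS. 5x10^3 cells were seeded, preincubated 24 h at 37 °C, then exposed 72 h to compound (DMSO <1%). Read-out was MTT; GI50 came from dose-response curves of ≥3 experiments. RI = GI50 resistant / GI50 parental.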"}, "Jurkat [2]": {"tested_on": "Jurkat", "test": "Induction of apoptosis in human Jurkat cells assessed as mitochondrial membrane potential depolarization after 24 hrs by JC-1 staining-based flow cytometry", "assay_type": "functional, cell-based", "in_short": "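After 24 h of treatment, Jurkat cells were resuspended in HBSS and stained with JC-1. Flow cytometry measured the percentage of cells with low potential (green monomer fluorescence). Mean ± SEM of 3 experiments.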"}, "U-251": {"tested_on": "U-251", "test": "Cytotoxicity against human U251 cells assessed as growth inhibition after 72 hrs by MTT assay", "assay_type": "functional", "conditions": "U-251, 72 h", "in_short": "(§1)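 NCI 60-cell-line panel screen. Compounds were tested at 5 concentrations in 10-fold dilution (10^-4 to 10^-8 M) across the full panel. GI50 was taken as the molar concentration giving 50% inhibition of net cell growth.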"}, "Jurkat [3]": {"tested_on": "Jurkat", "test": "Induction of ROS generation in human Jurkat cells at 500 nM after 24 hrs by HE/DCFH2-DA staining-based flow cytometry relative to control", "assay_type": "functional, cell-based", "in_short": "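Jurkat cells were exposed to 500 nM compound for 24 h, then loaded in HBSS with 2.5 µM hydroethidine or 0.1 µM H2DCFDA for 30 min at 37 °C. Flow cytometry used 488 nm excitation, with emission at 585 nm (HE) or 530 nm (DCF). Mean ± SEM of 3 experiments.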"}, "[4]": {"target": "T1, DNA topoisomerase 1 (Homo sapiens) (UniProt P11387)", "T1 sequence (whole entry)": "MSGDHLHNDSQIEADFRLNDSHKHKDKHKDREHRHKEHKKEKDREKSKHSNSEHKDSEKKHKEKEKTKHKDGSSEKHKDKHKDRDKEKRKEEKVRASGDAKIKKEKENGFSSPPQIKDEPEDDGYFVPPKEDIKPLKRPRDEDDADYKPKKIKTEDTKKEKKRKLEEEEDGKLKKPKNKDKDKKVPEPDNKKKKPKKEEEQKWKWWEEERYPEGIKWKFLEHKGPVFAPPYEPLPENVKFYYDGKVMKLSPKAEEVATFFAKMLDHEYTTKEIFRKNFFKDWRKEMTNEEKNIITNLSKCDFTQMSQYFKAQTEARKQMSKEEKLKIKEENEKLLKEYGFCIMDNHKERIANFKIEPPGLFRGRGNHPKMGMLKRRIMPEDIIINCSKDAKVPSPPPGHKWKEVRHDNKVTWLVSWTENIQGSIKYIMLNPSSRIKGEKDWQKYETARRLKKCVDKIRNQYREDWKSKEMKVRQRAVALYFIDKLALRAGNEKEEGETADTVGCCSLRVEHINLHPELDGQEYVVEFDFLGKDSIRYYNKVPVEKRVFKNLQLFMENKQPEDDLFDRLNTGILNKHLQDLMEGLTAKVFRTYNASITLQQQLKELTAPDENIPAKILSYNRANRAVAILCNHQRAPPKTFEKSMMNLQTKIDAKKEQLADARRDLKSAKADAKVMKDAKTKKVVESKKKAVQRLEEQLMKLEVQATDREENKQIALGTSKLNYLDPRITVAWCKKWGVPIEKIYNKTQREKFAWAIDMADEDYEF", "test": "Inhibition of human DNA topoisomerase 1-mediated DNA single strand cleavage at 5 to 100 uM after 30 mins by agarose gel electrophoresis relative to untreated control", "in_short": "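Reactions were set up as for relaxation: human topoisomerase I, 0.250 µg pBR322, compound 5-100 µM, 37 °C for 30 min, stopped with SDS/proteinase K. Samples were run on 0.8% agarose containing 0.5 µg/mL ethidium bromide, then destained in water, so that cleaved/nicked DNA could be detected under UV.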"}, "LoVo": {"tested_on": "LoVo", "test": "Cytotoxicity against human LoVo cells assessed as growth inhibition after 72 hrs by MTT assay", "assay_type": "functional", "in_short": "(§2)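 Cells were grown in medium with 10% heat-inactivated FBS plus penicillin/streptomycin: RPMI-1640 for Jurkat and CEM, DMEM for A-431, HAM's F12 for LoVo. The doxorubicin-resistant LoVo subclone was kept with 0.1 µg/mL doxorubicin. Cells were seeded at 5x10^3 per well and pre-incubated 24 h at 37 °C.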"}, "Jurkat [5]": {"tested_on": "Jurkat", "test": "Cell cycle arrest in human Jurkat cells assessed as accumulation at G1 phase at 0.5 uM after 24 hrs by propidium iodide staining-based flow cytometry (reference value: 62.6%)", "assay_type": "functional"}, "[6]": {"test": "Cytotoxicity against human UO31 cells assessed as growth inhibition after 72 hrs by MTT assay", "assay_type": "functional", "conditions": "UO-31, 72 h", "in_short": "as §1"}, "[7]": {"target": "T1, DNA topoisomerase 1 (Homo sapiens)", "test": "Inhibition of human DNA topoisomerase 1-mediated relaxation of supercoiled pBR322 plasmid DNA at 5 to 100 uM after 30 mins by agarose gel electrophoresis relative to untreated control", "in_short": "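Human topoisomerase I (10 units) was incubated with 0.250 µg supercoiled pBR322 and compound (5-100 µM) for 30 min at 37 °C. Buffer: 50 mM Tris-HCl pH 7.5, 50 mM KCl, 0.5 mM DTT, 10 mM MgCl2, 0.1 mM EDTA, 30 µg/mL BSA. Reactions were stopped with 1% SDS and proteinase K (50 µg/mL, 30 min). Samples ran on 0.8% agarose in TAE at 20 V overnight, then were post-stained with ethidium bromide.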"}, "CAKI-1": {"tested_on": "CAKI-1", "test": "Cytotoxicity against human Caki1 cells assessed as growth inhibition after 72 hrs by MTT assay", "assay_type": "functional", "conditions": "CAKI-1, 72 h"}, "NCI-H522": {"tested_on": "NCI-H522", "test": "Cytotoxicity against human NCI-H522 cells assessed as growth inhibition after 72 hrs by MTT assay", "assay_type": "functional", "conditions": "NCI-H522, 72 h", "in_short": "as §1"}, "IGROV-1": {"tested_on": "IGROV-1", "test": "Cytotoxicity against human IGROV1 cells assessed as growth inhibition after 72 hrs by MTT assay", "assay_type": "functional", "conditions": "IGROV-1, 72 h"}, "A-431": {"tested_on": "A-431", "test": "Cytotoxicity against human A431 cells assessed as growth inhibition after 72 hrs by MTT assay", "assay_type": "functional", "conditions": "A-431, 72 h", "in_short": "as §2"}}, "note": "Activity calls are given as the source filed them.", "data": [{"smiles": "COc1cc2nnn3c4ncccc4c(N=O)c3c2cc1OC", "values": [{"measurement": "Activity", "setting": "Jurkat [1]", "result": "Active"}, {"measurement": "GI50", "setting": "HL-60(TB)", "result": 0.04, "unit": "µM"}, {"measurement": "Ratio", "setting": "CCRF-CEM", "result": 2.13}, {"measurement": "Activity", "setting": "Jurkat [2]", "result": "Dose-dependent effect"}, {"measurement": "GI50", "setting": "U-251", "result": 0.6, "unit": "µM"}, {"measurement": "Activity", "setting": "Jurkat [3]", "result": "Active"}, {"measurement": "Activity", "setting": "[4]", "result": "Active"}, {"measurement": "GI50", "setting": "LoVo", "result": 3.89, "unit": "µM"}, {"measurement": "Activity", "setting": "Jurkat [5]", "result": 21, "unit": "%"}, {"measurement": "GI50", "setting": "[6]", "result": 0.4, "unit": "µM"}, {"measurement": "Activity", "setting": "[7]", "result": "Active"}, {"measurement": "GI50", "setting": "CAKI-1", "result": 0.048, "unit": "µM"}, {"measurement": "GI50", "setting": "NCI-H522", "result": 4.01, "unit": "µM"}, {"measurement": "GI50", "setting": "IGROV-1", "result": 1.94, "unit": "µM"}, {"measurement": "GI50", "setting": "A-431", "result": 1.41, "unit": "µM"}]}, {"smiles": "COc1ccc2c(c1)nnn1c3ncccc3c(N=O)c21", "values": [{"measurement": "Activity", "setting": "Jurkat [1]", "result": "Active"}, {"measurement": "GI50", "setting": "HL-60(TB)", "result": 0.043, "unit": "µM"}, {"measurement": "Ratio", "setting": "CCRF-CEM", "result": 2}, {"measurement": "Activity", "setting": "Jurkat [2]", "result": "Dose-dependent effect"}, {"measurement": "GI50", "setting": "U-251", "result": 0.72, "unit": "µM"}, {"measurement": "Activity", "setting": "Jurkat [3]", "result": "Active"}, {"measurement": "Activity", "setting": "[4]", "result": "Active"}, {"measurement": "GI50", "setting": "LoVo", "result": 1.28, "unit": "µM"}, {"measurement": "Activity", "setting": "Jurkat [5]", "result": 28.1, "unit": "%"}, {"measurement": "GI50", "setting": "[6]", "result": 0.076, "unit": "µM"}, {"measurement": "Activity", "setting": "[7]", "result": "Active"}, {"measurement": "GI50", "setting": "CAKI-1", "result": 0.089, "unit": "µM"}, {"measurement": "GI50", "setting": "NCI-H522", "result": 1.25, "unit": "µM"}, {"measurement": "GI50", "setting": "IGROV-1", "result": 0.11, "unit": "µM"}, {"measurement": "GI50", "setting": "A-431", "result": 0.93, "unit": "µM"}]}, {"smiles": "O=Nc1c2cccnc2n2nnc3ccc(Cl)cc3c12", "values": [{"measurement": "GI50", "setting": "HL-60(TB)", "result": 0.3, "unit": "µM"}, {"measurement": "GI50", "setting": "U-251", "result": 1.27, "unit": "µM"}, {"measurement": "GI50", "setting": "[6]", "result": 0.65, "unit": "µM"}, {"measurement": "GI50", "setting": "CAKI-1", "result": 0.13, "unit": "µM"}, {"measurement": "GI50", "setting": "NCI-H522", "result": 0.95, "unit": "µM"}, {"measurement": "GI50", "setting": "IGROV-1", "result": 1.35, "unit": "µM"}]}, {"smiles": "COc1cc2nnc3c4cccnc4[nH]c3c2cc1OC", "values": [{"measurement": "GI50", "setting": "HL-60(TB)", "result": 0.19, "unit": "µM"}, {"measurement": "GI50", "setting": "U-251", "result": 0.92, "unit": "µM"}, {"measurement": "GI50", "setting": "[6]", "result": 0.49, "unit": "µM"}, {"measurement": "GI50", "setting": "CAKI-1", "result": 0.18, "unit": "µM"}, {"measurement": "GI50", "setting": "NCI-H522", "result": 2.05, "unit": "µM"}, {"measurement": "GI50", "setting": "IGROV-1", "result": 1.73, "unit": "µM"}]}, {"smiles": "COc1ccc2c(c1)nnc1c3cccnc3[nH]c21", "values": [{"measurement": "Activity", "setting": "Jurkat [1]", "result": "Active"}, {"measurement": "GI50", "setting": "HL-60(TB)", "result": 0.16, "unit": "µM"}, {"measurement": "Ratio", "setting": "CCRF-CEM", "result": 1.57}, {"measurement": "Activity", "setting": "Jurkat [2]", "result": "Dose-dependent effect"}, {"measurement": "GI50", "setting": "U-251", "result": 0.93, "unit": "µM"}, {"measurement": "Activity", "setting": "Jurkat [3]", "result": "Active"}, {"measurement": "Activity", "setting": "[4]", "result": "Active"}, {"measurement": "GI50", "setting": "LoVo", "result": 3.64, "unit": "µM"}, {"measurement": "Activity", "setting": "Jurkat [5]", "result": 33.2, "unit": "%"}, {"measurement": "GI50", "setting": "[6]", "result": 0.12, "unit": "µM"}, {"measurement": "Activity", "setting": "[7]", "result": "Active"}, {"measurement": "GI50", "setting": "CAKI-1", "result": 0.11, "unit": "µM"}, {"measurement": "GI50", "setting": "NCI-H522", "result": 1.09, "unit": "µM"}, {"measurement": "GI50", "setting": "IGROV-1", "result": 0.31, "unit": "µM"}, {"measurement": "GI50", "setting": "A-431", "result": 2.35, "unit": "µM"}]}]}
